Several values for one entry are separate records, joined by “and”; a condition that tells them apart may be missing. Equal values may be shown once. Entries after “also recorded” stand apart in the source; their conditions may differ. Read-outs that look alike come from different tables or passages of the source.
Columns and labels:
[1] = PFHxS concentration in serum and urine after dermal exposure; type: in vivo, B6C3F1 mice; conditions: 28 days; for Urine PFHxS concentration: 5 pooled samples; for PFHxS serum concentration: 24 h after last exposure
Method in brief: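 Mice received 25 μl/ear of acetone or 1.25, 2.5, 5% w/v test compound on both ears daily for 28 days. About 24 h after the last exposure, serum was taken by cardiac puncture (5 mice/group) and urine was pooled per group. Analysis was solid-phase extraction with LC/MS/MS (BEH C18, EPA method 537), linear isomer only. Serum was compared with vehicle by one-way ANOVA.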

[2] = test system: B6C3F1 mice; assay: Serum chemistries after 28-day dermal exposure; type: in vivo; conditions: 28 days
Method in brief: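 After 28 daily ear applications (25 μl/ear; acetone or 1.25, 2.5, 5% w/v), blood was taken by cardiac puncture about 24 h post-dose. Serum was separated by centrifugation and frozen at −20 °C, then run on a Catalyst DX chemistry analyzer for ALKP, BUN, glucose, cholesterol and ALT. There were 4–5 mice/group, with one-way ANOVA and Dunnett's post-test versus vehicle.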

[3] = test system: B6C3F1 mice; assay: Histopathology; type: in vivo; conditions: for Liver: bile, increased, hepatocyte, minimal (incidence) / Liver: hypertrophy, hepatocyte, marked (incidence) / Liver: infiltrate, mononuclear cell, mild (incidence) / Liver: infiltrate, mononuclear cell, minimal (incidence) / Liver: necrosis, mild (incidence) / Liver: necrosis, minimal (incidence) / Liver: pigment macrophage, minimal (incidence) / Spleen: decreased cellularity, lymphocyte, mild (incidence): mice affected of 5
Method in brief: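 Female B6C3F1 mice (5/group) received 25 μl/ear of acetone vehicle or 1.25–5% w/v test compound daily on both ears for 28 days, with necropsy about 24 h later. Liver, half spleen, half ear pinna and right kidney were fixed in 10% formalin, paraffin-embedded, cut at 5 μm and H&E-stained. A veterinary pathologist scored them per STP guideline, grades 1 (minimal) to 5 (severe).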

[4] = test system: liver; assay: Liver gene expression; type: in vivo, B6C3F1 mice
Method in brief: (§1)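 Mice were dosed daily on both ears (25 μl/ear; acetone vehicle or 1.25, 2.5, 5% w/v) for 28 days. Half an ear pinna or the caudate liver lobe was homogenized in Buffer RLT, and total RNA was column-isolated with DNase treatment. TaqMan qPCR gave relative fold change (2−ΔΔCT) versus vehicle controls, normalized to β-actin. Liver used 4–5 mice/group, one-way ANOVA/Dunnett or Kruskal-Wallis/Dunn.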

[5] = test system: ear; assay: Skin; type: in vivo, B6C3F1 mice; conditions: 28 days
Method in brief: as §1

[6] = test system: spleen; assay: Spleen gene expression; type: in vivo, B6C3F1 mice; conditions: PFHxS dermal, 28 days
Method in brief: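 Spleens came from female B6C3F1 mice given acetone vehicle or test compound (1.25–5% w/v, 25 μl/ear, both ears) daily for 28 days and necropsied about 24 h after the last dose. Gene expression was measured by qPCR and expressed as mean fold change relative to vehicle, with 5 mice/group. Significance used one-way ANOVA with Dunnett's or Kruskal-Wallis with Dunn's post-test.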

[7] = 28 days of 20 mg/kg/d oral gavage, female mice; ref Narizzano et al., 2021; cited from earlier work
[8] = female rats, 14-days of 10 mg/kg/day oral exposure; ref Butenhoff et al., 2009; cited from earlier work
[9] = 14-days of 3 mg/kg/day oral exposure; ref Chang et al., 2018; cited from earlier work
[10] = test system: Deer mice; conditions: oral gavage for 28-days, 7 and 14 mg/kg/d; ref Narizzano et al., 2023; cited from earlier work
[11] = PFHxS exposure, 28 days (discussion, approximate)
[12] = all three concentrations of PFHxS, 28 days

Compound: O=S(=O)(O)C(F)(F)C(F)(F)C(F)(F)C(F)(F)C(F)(F)C(F)(F)F [PFHxS, Perfluorohexane sulfonic acid]
- Urine PFHxS concentration ([1]; 1.25% PFHxS dermal): 43 µg/mL
- PFHxS serum concentration ([1]; 1.25% PFHxS dermal): 440 µg/mL
- Urine PFHxS concentration ([1]; 2.5% PFHxS dermal): 120 µg/mL
- PFHxS serum concentration ([1]; 2.5% PFHxS dermal): 608 µg/mL
- Urine PFHxS concentration ([1]; 5% PFHxS dermal): 130 µg/mL
- PFHxS serum concentration ([1]; 5% PFHxS dermal): 656 µg/mL
- Serum ALT fold increase ([2]; 1.25% PFHxS dermal): 3.66 fold
- Serum ALKP fold increase ([2]; 2.5% PFHxS dermal): 2.11 fold
- Serum ALT fold increase ([2]; 2.5% PFHxS dermal): 2.9 fold
- Serum BUN change ([2]; 2.5 and 5% PFHxS dermal): decreased
- Serum cholesterol change ([2]; 2.5 and 5% PFHxS dermal): decreased
- Serum ALKP fold increase ([2]; 5% PFHxS dermal): 2.61 fold
- Serum ALKP increase ([2]; 5% PFHxS dermal): 161%
- Serum ALT fold increase ([2]; 5% PFHxS dermal): 4.6 fold
- Serum ALT increase ([2]; 5% PFHxS dermal): 360%
- Serum cholesterol decrease ([2]; 5% PFHxS dermal): 43%
- Serum glucose decrease ([2]; 5% PFHxS dermal): 58%
- Serum urea nitrogen (BUN) decrease ([2]; 5% PFHxS dermal): 34%
- Serum glucose change ([2]; all three PFHxS concentrations (1.25, 2.5, 5%)): decreased
- Liver: bile, increased, hepatocyte, minimal (incidence) ([3]; 1.25% PFHxS, 28 days): 5/5 and 5
- Liver: hypertrophy, hepatocyte, marked (incidence) ([3]; 1.25% PFHxS, 28 days): 5
- Liver: infiltrate, mononuclear cell, mild (incidence) ([3]; 1.25% PFHxS, 28 days): 1/5 and 1
- Liver: infiltrate, mononuclear cell, minimal (incidence) ([3]; 1.25% PFHxS, 28 days): 2/5 and 2
- Liver: necrosis, mild (incidence) ([3]; 1.25% PFHxS, 28 days): 2/5 and 2
- Liver: necrosis, minimal (incidence) ([3]; 1.25% PFHxS, 28 days): 3/5 and 3
- Liver: pigment macrophage, minimal (incidence) ([3]; 1.25% PFHxS, 28 days): 4/5 and 4
- Spleen: decreased cellularity, lymphocyte, mild (incidence) ([3]; 1.25% PFHxS, 28 days): 2/5 and 2
- Liver: bile, increased, hepatocyte, minimal (incidence) ([3]; 2.5% PFHxS, 28 days): 5/5 and 5
- Liver: hypertrophy, hepatocyte, marked (incidence) ([3]; 2.5% PFHxS, 28 days): 5
- Liver: infiltrate, mononuclear cell, mild (incidence) ([3]; 2.5% PFHxS, 28 days): 0
- Liver: infiltrate, mononuclear cell, minimal (incidence) ([3]; 2.5% PFHxS, 28 days): 2/5 and 2
- Liver: necrosis, mild (incidence) ([3]; 2.5% PFHxS, 28 days): 1/5 and 1
- Liver: necrosis, minimal (incidence) ([3]; 2.5% PFHxS, 28 days): 4/5 and 4
- Liver: pigment macrophage, minimal (incidence) ([3]; 2.5% PFHxS, 28 days): 5/5 and 5
- Spleen: decreased cellularity, lymphocyte, mild (incidence) ([3]; 2.5% PFHxS, 28 days): 4/5 and 4
- Liver: bile, increased, hepatocyte, minimal (incidence) ([3]; 5% PFHxS, 28 days): 5/5 and 5
- Liver: hypertrophy, hepatocyte, marked (incidence) ([3]; 5% PFHxS, 28 days): 5
- Liver: infiltrate, mononuclear cell, mild (incidence) ([3]; 5% PFHxS, 28 days): 0
- Liver: infiltrate, mononuclear cell, minimal (incidence) ([3]; 5% PFHxS, 28 days): 1/5 and 1
- Liver: necrosis, mild (incidence) ([3]; 5% PFHxS, 28 days): 1/5 and 1
- Liver: necrosis, minimal (incidence) ([3]; 5% PFHxS, 28 days): 4/5 and 4
- Liver: pigment macrophage, minimal (incidence) ([3]; 5% PFHxS, 28 days): 4/5 and 4
- Spleen: decreased cellularity, lymphocyte, mild (incidence) ([3]; 5% PFHxS, 28 days): 5/5 and 5
- Skin irritation at the site of application ([3]; PFHxS dermal exposure): no skin irritation
- Skin histopathology at the dosing site ([3]; PFHxS dermal, 28 days): No microscopic abnormalities; also recorded: no histopathological changes
- Liver Cyp7a1 gene expression ([4]; 1.25% PFHxS, 28 days): Decreases
- Liver Pparδ gene expression ([4]; 1.25% and 2.5% PFHxS, 28 days): decrease
- Liver Pparγ gene expression ([4]; 1.25% and 5% PFHxS, 28 days): increase
- Liver Pparα gene expression ([4]; 1.25-5% PFHxS, 28 days): No change
- Liver Apoa1 gene expression ([4]; 2.5% PFHxS, 28 days): Decreases
- Liver Serpine1 gene expression, fold increase ([4]; 2.5% PFHxS, 28 days): 52 fold
- Liver Acox1 gene expression, fold increase ([4]; 5% PFHxS, 28 days): 6.7 fold
- Liver Avpr1a gene expression ([4]; 5% PFHxS, 28 days): Decreases
- Liver Cd36 gene expression, fold increase ([4]; 5% PFHxS, 28 days): 23 fold
- Liver Cpt1b gene expression, fold increase ([4]; 5% PFHxS, 28 days): 33 fold
- Liver Cyp4a10 gene expression, fold increase ([4]; 5% PFHxS, 28 days): 22 fold
- Liver Ehhadh gene expression, fold increase ([4]; 5% PFHxS, 28 days): 61 fold
- Liver Lpl gene expression, fold increase ([4]; 5% PFHxS, 28 days): 30 fold
- Liver Pla2g12a gene expression, fold increase ([4]; 5% PFHxS, 28 days): 16 fold
- Liver Acox1 gene expression, fold increase [4, 11]: ~ 6 fold
- Liver Ehhadh gene expression, fold increase [4, 11]: ~ 50 fold
- Liver Cd36 gene expression, fold increase [4, 12]: ~ 25 fold
- Liver Lpl gene expression, fold increase [4, 12]: ~ 25 fold
- Skin Serpine1 gene expression, fold increase ([5]; 1.25% PFHxS): 3 fold
- Skin Il-1β gene expression ([5]; 1.25-5% PFHxS): no significant changes
- Skin Pparα gene expression ([5]; 1.25-5% PFHxS): no change
- Skin barrier gene Flg2 expression ([5]; 1.25-5% PFHxS): No changes
- Skin barrier gene Itgbl1 expression ([5]; 1.25-5% PFHxS): No changes
- Skin barrier gene Krt10 expression ([5]; 1.25-5% PFHxS): No changes
- Skin barrier gene Krt14 expression ([5]; 1.25-5% PFHxS): No changes
- Skin Serpine1 gene expression, fold increase ([5]; 2.5% PFHxS): 4 fold
- Skin barrier gene Lor expression ([5]; 2.5%, 5% PFHxS): Increases
- Skin Cxcl1 gene expression, fold increase ([5]; 5% PFHxS): 5 fold
- Skin Il-6 gene expression, fold increase ([5]; 5% PFHxS): 2 fold
- Skin Pparγ gene expression ([5]; 5% PFHxS): decrease
- Skin Pparδ gene expression ([5]; 5% PFHxS): increase
- Skin S100a8 gene expression, fold increase ([5]; 5% PFHxS): 9 fold
- Skin Serpine1 gene expression, fold increase ([5]; 5% PFHxS): 4 fold
- Skin Tslp gene expression, fold increase ([5]; 5% PFHxS): 33 fold
- Skin barrier gene Flg expression ([5]; 5% PFHxS): Increases
- Spleen Abcg1 gene expression [6]: increased
- Spleen Chac1 gene expression [6]: increased
- Spleen Crim1 gene expression [6]: increased
- Spleen Ctse gene expression [6]: decrease
- Spleen Fbxo38 gene expression [6]: increased
- Spleen Id1 gene expression [6]: increased
- Spleen Il-10 gene expression [6]: increased
- Spleen Tlr5 gene expression [6]: increased
- Spleen Tlr6 gene expression [6]: increased
- Spleen Tlr7 gene expression [6]: increased
- Spleen Tlr8 gene expression [6]: increased
- Serum level [7]: 35000 ng/mL
- Serum concentration [8]: 42000 ng/mL
- Serum concentration [9]: 180000 ng/mL
- PFC formation [10]: reduction

— publication PMC11406440 (Food and chemical toxicology : an international journal …, 2024)
